Experimental data taken from ChEMBL document CHEMBL4033778, “Species-Selective Pyrimidineamine Inhibitors of Trypanosoma brucei S-Adenosylmethionine Decarboxylase” (J Med Chem, 2018).

Columns and labels:
[1] = biological target: T1, S-adenosylmethionine decarboxylase proenzyme (Homo sapiens, UniProt P17707); test: Inhibition of recombinant human N-terminal His6-tagged AdoMetDC expressed in Escherichia coli BL21/DE3 cells at pH 7.2 by RapidFire-MS-based enzyme activity assay
T1 sequence (P17707 whole entry): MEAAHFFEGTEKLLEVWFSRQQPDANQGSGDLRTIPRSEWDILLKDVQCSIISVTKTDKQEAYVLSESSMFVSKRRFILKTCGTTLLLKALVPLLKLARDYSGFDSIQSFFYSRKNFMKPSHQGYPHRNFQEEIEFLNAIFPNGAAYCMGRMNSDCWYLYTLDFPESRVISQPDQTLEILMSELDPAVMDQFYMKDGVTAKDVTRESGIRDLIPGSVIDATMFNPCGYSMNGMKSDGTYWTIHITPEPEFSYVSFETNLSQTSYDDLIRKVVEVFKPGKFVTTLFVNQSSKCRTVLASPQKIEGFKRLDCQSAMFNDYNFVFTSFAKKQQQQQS

[2] = test system: Trypanosoma brucei; test: Inhibition of recombinant Trypanosoma brucei N-terminal His6-tagged AdoMetDC/prozyme hetrodimer expressed in Escherichia coli BL21/DE3 cells at 180 uM at pH 7.2 by RapidFire-MS-based enzyme activity assay
Outline: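 Steady-state decarboxylation of S-adenosyl-L-methionine by purified TbAdoMetDC/prozyme at pH 7.2; decarboxylated AdoMet product read by RapidFire–MS. Inhibitor added from DMSO to 2% final DMSO. Percent inhibition reported at the top tested concentration when mean inhibition stayed below 50%; triplicate.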

[3] = Inhibition of recombinant Trypanosoma brucei N-terminal His6-tagged AdoMetDC/prozyme hetrodimer expressed in Escherichia coli BL21/DE3 cells at pH 7.2 by RapidFire-MS-based enzyme activity assay
[4] = biological target: T2, S-adenosylmethionine decarboxylase proenzyme (Homo sapiens) (UniProt P17707); test: Inhibition of recombinant human N-terminal His6-tagged AdoMetDC expressed in Escherichia coli BL21/DE3 cells at 180 uM at pH 7.2 by RapidFire-MS-based enzyme activity assay
T2 sequence (whole entry): T1 sequence (P17707 whole entry)

Row | Structure (SMILES) | IC50 [1] [µM] | inhibition [2] [%] | IC50 [3] [µM] | inhibition [4] [%]
1 | Cc1cc(Nc2cccc(Br)c2)nc(N)n1 | > 180 | 41 | – | –
2 | Cc1cc(Nc2ccc(C(C)C)cc2)nc(N)n1 | > 180 | – | > 180 | –
3 | Cc1cc(Nc2ccccc2)nc(N)n1 | > 180 | – | > 180 | –
4 | Cc1cc(Nc2cc(Cl)c(Cl)c(Cl)c2)nc(N)n1 | > 63 | – | 11 | –
5 | Cc1cc(Nc2cccc(F)c2)nc(N)n1 | > 180 | – | > 180 | –
6 | Cc1cc(Nc2cc(Cl)c(OC(F)F)c(Cl)c2)nc(N)n1 | > 63 | – | > 63 | –
7 | Cc1cc(Nc2ccc(-c3cc(Cl)cc(Cl)c3)cc2)nc(N)n1 | > 180 | – | > 180 | –
8 | Cc1cc(Nc2cc(Cl)cc(-c3ccc4ccccc4c3)c2)nc(N)n1 | > 180 | – | 57 | –
9 | Nc1nc(Nc2cc(Cl)cc(Cl)c2)cc(N2CCOCC2)n1 | > 180 | – | > 180 | –
10 | Cc1ccc(-c2cc(Cl)cc(Nc3cc(C)nc(N)n3)c2)cc1 | > 63 | – | 4.6 | –
11 | Nc1nc2c(c(Nc3cc(Cl)cc(Cl)c3)n1)CCC2 | > 21 | – | 12 | –
12 | CCCCOc1cc(Br)cc(Nc2cc(C)nc(N)n2)c1 | > 180 | – | 4.5 | –
13 | COc1cc(Nc2cc(C)nc(N)n2)cc(OC)c1 | – | – | 17 | 21
14 | Cc1cc(Nc2ccc(Cl)cc2C)nc(N)n1 | > 180 | – | > 180 | –
15 | Cc1cc(Nc2cc(Cl)cc(-c3ccccc3Cl)c2)nc(N)n1 | > 180 | – | 26 | –
16 | Cc1nc(N)cc(Nc2cc(Cl)cc(Br)c2)n1 | > 180 | 24 | – | –
17 | Cc1cc(Nc2cc(Cl)cc(-c3cccc(Cl)c3)c2)nc(N)n1 | > 180 | – | 81 | –
18 | Cc1cc(Nc2cc(Cl)c(N3CCCCC3)c(Cl)c2)nc(N)n1 | > 180 | – | > 180 | –
19 | Cc1cc(Nc2ccccc2Br)nc(N)n1 | > 180 | – | > 180 | –
20 | CC(C)c1cc(Nc2cc(Cl)cc(Cl)c2)nc(N)n1 | > 180 | – | 12 | –
21 | Cc1cc(Nc2cc(Cl)cc(-c3ccc(-c4ccccc4)cc3)c2)nc(N)n1 | > 180 | – | 167 | –
22 | Cc1cc(Nc2cc(Cl)cc(Cl)c2)cc(N)n1 | > 180 | – | 15 | –

Row | Structure (SMILES) | IC50 [1] [µM] | inhibition [2] [%] | IC50 [3] [µM] | inhibition [4] [%]
23 | Cc1cc(Nc2cc(Cl)cc(S(F)(F)(F)(F)F)c2)nc(N)n1 | > 180 | – | 16 | –
24 | Cc1cc(Nc2cc(F)cc(Cl)c2)nc(N)n1 | > 180 | – | 32 | –
25 | Cc1nc(N)nc(Nc2cc(Cl)cc(Cl)c2)c1C | – | – | 4.8 | 25
26 | CCOc1cc(Br)cc(Nc2cc(C)nc(N)n2)c1 | – | – | 6 | 36
27 | Nc1ccnc(Nc2cc(Cl)cc(Cl)c2)c1 | > 180 | – | > 180 | –
28 | Cc1cc(Nc2cc(Cl)c(F)c(Cl)c2F)nc(N)n1 | > 63 | – | 2.2 | –
29 | Cc1cc(Nc2cc(Cl)cc(-c3ccc(Cl)c(C(F)(F)F)c3)c2)nc(N)n1 | > 180 | – | 53 | –
30 | Cc1cc(Nc2cc(Cl)cc(Br)c2)nc(N)n1 | – | – | 2.2 | 33
31 | Cc1cc(Nc2cc(Cl)cc(-c3cc4ccccc4s3)c2)nc(N)n1 | > 180 | – | 41 | –
32 | Nc1cccc(Nc2cc(Cl)cc(Cl)c2)n1 | > 180 | – | > 180 | –
33 | CCc1cc(Br)cc(Nc2cc(C)nc(N)n2)c1 | > 180 | – | 7.6 | –
34 | Cc1cc(Nc2cc(Cl)cc(-c3ccc4nonc4c3)c2)nc(N)n1 | > 180 | – | 27 | –
35 | Cc1cc(Nc2cc(C(C)(C)C)cc(C(C)(C)C)c2)nc(N)n1 | > 63 | – | > 63 | –
36 | CSc1ccccc1Nc1cc(C)nc(N)n1 | > 180 | – | > 180 | –
37 | Cc1cc(Nc2cccc(Cl)c2)nc(N)n1 | > 180 | 35 | – | –
38 | Nc1cc(Nc2cc(Cl)cc(Cl)c2)ccn1 | > 180 | – | 22 | –
39 | Cc1cc(Nc2cc(C(F)(F)F)cc(C(F)(F)F)c2)nc(N)n1 | > 180 | – | 11 | –
40 | Cc1cc(Nc2cc(Cl)cc(-c3cc4ccccc4c4ccccc34)c2)nc(N)n1 | > 180 | – | > 180 | –
41 | Cc1cc(Nc2ccccc2C)nc(N)n1 | > 180 | – | > 180 | –
42 | Cc1cc(N(C)c2cc(Cl)cc(Cl)c2)nc(N)n1 | > 180 | – | 81 | –
43 | Cc1cc(Nc2cc(Cl)cc(-c3ccc(C#N)cc3)c2)nc(N)n1 | > 7 | – | 7.6 | –
